Only some compounds are listed: those with a hit (about 4% of all), similar ones and a draw of the others.
NTR1 ag: agonists of human NTR1, primary screen, imaging, U2OS cells, beta-arrestin-GFP, high content; Neurotensin receptor type 1 (Homo sapiens), P30989; NTR1-U2OS beta-arrestin-GFP spot imaging, agonist mode; activation, % at 20 µM; 330,000 tested, 0.17% active;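 active = activation at or above 40% of the spot to cytoplasm intensity ratio, with at least 20 cells analyzed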;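 also: 0% = DMSO without peptide and 100% = 100 nM NTR1 peptide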
OX1R antag-1: antagonists of human orexin 1 receptor (OX1R); OX1R-expressing cells, FRET antagonist read-out; 330,000 tested, 1.8% active; inhibition, % at 6.6 µM; AID 485270, 2010; Orexin/Hypocretin receptor type 1 (Homo sapiens), O43613; in the data active = inhibition mostly above about 38%, no sharp cut-off; inactive = mostly below about 40%;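 also: 0% = agonist challenge alone and 100% = reference antagonist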
Target sequence (O43613 whole entry, looked up): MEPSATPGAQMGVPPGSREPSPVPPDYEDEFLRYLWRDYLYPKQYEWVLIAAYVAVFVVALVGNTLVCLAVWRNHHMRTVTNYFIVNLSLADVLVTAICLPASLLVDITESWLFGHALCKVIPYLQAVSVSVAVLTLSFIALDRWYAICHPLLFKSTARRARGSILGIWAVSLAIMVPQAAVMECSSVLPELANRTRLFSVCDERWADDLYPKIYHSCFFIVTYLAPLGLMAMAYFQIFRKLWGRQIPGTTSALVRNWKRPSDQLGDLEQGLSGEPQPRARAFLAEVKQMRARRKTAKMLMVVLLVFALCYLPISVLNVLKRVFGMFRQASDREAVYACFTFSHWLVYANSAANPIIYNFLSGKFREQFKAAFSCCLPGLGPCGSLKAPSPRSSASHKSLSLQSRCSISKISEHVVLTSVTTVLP
TAAR1 ag: human TAAR1 agonists, primary screen, Fluo-8 calcium fluorescence, CHO RD-HGA16 cells | vehicle wells 0%, saturating PEA agonist 100% | AID 624467, 2012 | 360,000 tested, 0.99% active | activation, % at 3 µM | Trace amine-associated receptor 1 (Homo sapiens), Q96RJ0;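 active = activation above the mean activation of all test compounds in the run plus 3 SD, cut at about 38% in these data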
Target sequence (Q96RJ0 whole entry, looked up): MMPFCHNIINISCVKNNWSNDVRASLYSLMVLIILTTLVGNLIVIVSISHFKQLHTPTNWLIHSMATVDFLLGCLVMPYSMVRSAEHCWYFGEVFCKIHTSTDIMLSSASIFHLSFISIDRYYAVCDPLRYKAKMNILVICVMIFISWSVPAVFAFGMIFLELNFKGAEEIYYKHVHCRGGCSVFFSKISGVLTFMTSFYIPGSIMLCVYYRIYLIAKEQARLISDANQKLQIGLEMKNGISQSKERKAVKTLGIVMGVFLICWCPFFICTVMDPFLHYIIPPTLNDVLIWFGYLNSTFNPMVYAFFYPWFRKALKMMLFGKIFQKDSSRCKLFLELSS
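System: CHO-derived RD-HGA16 cells with stable Gα16 and human TAAR1 / Times: 17-24 h plating, Fluo-8 75 min 37 °C, 30 min RT / Technique: calcium-sensitive Fluo-8 signal, excitation 470-495, emission 515-575 nm / Measure: % activation relative to PEA EC100 response / Benchmarks: DMSO and PEA EC100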
OX1R antag-2: OX1R (HCRTR1) antagonists, primary screen, fluorescence, CHO/OX1R cells, Fluo-8 calcium, orexin A; Orexin/Hypocretin receptor type 1 (Homo sapiens), O43613; Fluo-8 calcium fluorescence; inhibition, % at 5 µM; 330,000 tested, 0.43% active;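 active = inhibition above its plate's threshold, mean inhibition of all tested compounds on the plate plus 3 SD, cut at about 37% in these data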;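 also: 0% = orexin A challenge wells and 100% = SB-334867-A antagonist wells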
TAAR1 antag: human TAAR1 antagonists, primary screen, Fluo-8 calcium fluorescence, CHO RD-HGA16 cells. Trace amine-associated receptor 1 (Homo sapiens), Q96RJ0. antagonist. inhibition, % at 3 µM. 360,000 tested, 1.5% active;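 active = inhibition above a per-plate cutoff, the mean inhibition of test compounds on that plate plus 3 SD, cut at about 49% in these data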;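 also: 0% = DMSO plus EC80 beta-PEA response and 100% = DMSO alone without agonist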
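Test system – hTAAR1-expressing CHO RD-HGA16 cells, Gα16-coupled · Reagent – β-PEA at EC80 concentration, post-compound challenge · Compound dosing – 3 µM, single point · Timing – 140 s kinetic read after compound, 140 s after agonist · Detection – Fluo-8 intracellular calcium dye fluorescence, real-time kinetic reads · Control set – DMSO and EC80 PEA controls · Repeats – n of 1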
CHO parental Ca: ATP-evoked calcium signal inhibitors, parental CHO, primary screen, counter-screen for OX1R antagonist project, cell-based, fluorescence, Fluo-8 calcium dye | inhibition, % at 5.6 µM | parental CHO-K1, ATP-induced calcium, Fluo-8 fluorescence | 330,000 tested, 0.63% active;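 active = inhibition above that plate's mean sample inhibition plus 3 SD, cut at about 26% in these data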;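 also: 0% = ATP-challenged DMSO wells and 100% = DMSO wells without ATP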
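Assay system: parental CHO cells; Read-out basis: percent inhibition of ATP-evoked calcium rise, normalized to controls; Benchmarks: ATP and no-ATP DMSO wells; Compound dosing: single nominal dose of 5.6 µM per compound; Signal: Fluo-8 calcium dye fluorescence; Also added: ATP as calcium-mobilizing challenge; Repeats: singlicate.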
TAAR1 nonsel count: nonselective antagonists in TAAR1 counter-screen cells, counter-screen for hTAAR1 antagonist project, cell-based, fluorescence, calcium | AID 651780, 2012 | 2,400 tested, 77% active | counterscreen cell line, antagonist mode | shares compounds with TAAR1 antag | inhibition, % at 3 µM; in the data active = inhibition above about 22%;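 also: CHO-Ga16 host cells stimulated with ATP at an EC80 level; 0% = agonist EC80 plus vehicle and 100% = vehicle without agonist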
TAAR1 antag conf: human TAAR1 antagonists, retest of hits, confirmation, cell-based, fluorescence; inhibition, % at 3 µM; AID 651785, 2012; 2,400 tested, 40% active; shares compounds with TAAR1 antag; TAAR1-expressing cells, fluorescence antagonist read-out; in the data active = inhibition above about 49%;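 also: CHO-Ga16 host cells challenged with agonist PEA near its EC80; 0% = agonist at EC80 plus vehicle and 100% = vehicle with no agonist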
Ga16 nonsel ag: calcium activation in Ga16-expressing cells, counter-screen for TAAR1 antagonist project, cell-based, fluorescence; 2,400 tested, 18% active; shares compounds with TAAR1 antag; activation, % at 3 µM; agonist counterscreen; in the data active = activation above about 12%;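 also: 0% = vehicle wells and 100% = saturating stimulus response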
TAAR1 ag counter: TAAR1 activation by candidate antagonists – cell-based, fluorescence, counter-screen for TAAR1 antagonist project | hTAAR1 cell line, agonist mode | shares compounds with TAAR1 antag | activation, % at 3 µM | 2,400 tested, 2% active; in the data active = activation above about 37%;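 also: CHO cells stably expressing TAAR1 with calcium dye readout; 0% = DMSO vehicle and 100% = full agonist response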
Starred values were filed as active, the others as inactive; x = no result given; ! = not active in a repeat.

SMILES	NTR1 ag	OX1R antag-1	TAAR1 ag	OX1R antag-2	TAAR1 antag	CHO parental Ca	TAAR1 nonsel count	TAAR1 antag conf	Ga16 nonsel ag	TAAR1 ag counter
O=C(CNC(=O)N1CC(=O)Nc2ccccc21)Nc1cccc(F)c1	-1	13	1	-9	-6	-4	x	x	x	x
O=C1C2C3C=CC(C3)C2C(=O)N1c1ccc(-c2nc(-c3ccccc3)nc3ccccc23)cc1 (stereo unspecified)	x	x	1	x	25	x	x	x	x	x
COc1ccc(N2CCN(C(=O)COC(=O)CCOc3cc(C)ccc3C)CC2)cc1	1	18	10	-27	51*	0	40*	52*	12*	7
O=C(NC(Cc1ccccc1)C(=O)N1CCc2ccccc2C1)c1ccccc1 (stereo unspecified)	0	25	8	-22	55*	-31	26*	46	7	5
O=C(COC(=O)c1cc[n+]([O-])cc1)Nc1ccccc1Sc1ccccc1	0	13	1	-14	105*	3	11	4	-1	1
CC(C)c1ccc(OCC(=O)N2CCN(C(=O)c3ccco3)CC2)cc1	-1	x	1	x	-24	x	x	x	x	x
COc1ccc(CNC(=O)Cn2cnc3c(NCc4ccccc4)ncnc32)cc1	4	5	0	-24	-1	-13	x	x	x	x
O=C(Nc1cccc(-c2nnc(-c3ccco3)o2)c1)c1ccccc1	0	34	9	-35	36	-24	x	x	x	x
Cc1ccc(C)c(N2CCN(C(=O)c3ccc(NS(=O)(=O)c4c(C)noc4C)cc3)CC2)c1	2	18	2	4	12	-14	x	x	x	x
Cc1cc(C)cc(OCC(=O)O/N=C(\N)c2ccccc2Cl)c1	1	16	4	-16	-3	-13	x	x	x	x
CC1CC(C)(C)NC(=S)N1CCC(=O)NCc1ccc(Cl)cc1 (stereo unspecified)	1	14	-1	-16	2	-15	x	x	x	x
COc1ccccc1NS(=O)(=O)c1cccc(C(=O)N/N=C/c2ccc3c(c2)OCCO3)c1	1	25	15	-3	56*	-14	32*	45	10	9
Cc1cccc(NS(=O)(=O)c2ccc(C)c(NS(=O)(=O)c3cccs3)c2)c1	0	x	7	x	-10	x	x	x	x	x
Cc1ccc2cc(C#N)c(N3CCN(C(=O)c4ccccc4)CC3)nc2c1	1	13	8	-29	71*	-19	34*	39	8	3
c1ccc(-c2cc3c(N4CCN(c5ncccn5)CC4)ncnc3s2)cc1	4	14	5	-35	55*	-31	30*	50*	4	6
Cc1ccc(N(CC(=O)NCC2CCCO2)C(=O)CCC(=O)Nc2cc(C)on2)cc1 (stereo unspecified)	0	11	0	-2	-7	-8	x	x	x	x
CCCCCCN1C=C/C(=C\C=C(C#N)C#N)c2ccccc21	-2	46	10	10	13	-1	x	x	x	x
COc1ccc(N2CCN(C(=O)CCC(=O)N3CCOc4ccc(Cl)cc43)CC2)cc1	4	17	2	-19	-7	2	x	x	x	x
O=C(CSc1n[nH]c(=O)n1C1CC1)Nc1cc(Cl)ccc1Oc1ccccc1	4	48	21	20	79*	33*	47*	66*	14*	13
Cc1cc(/C=N/NC(N)=S)c(C)n1-c1ccc(Br)cc1	0	10	2	-4	95*	-15	15	92*	12*	17
Cc1coc2c(C)c3oc(=O)c(CC(=O)N[C@@H](CC(C)C)C(=O)O)c(C)c3cc12	4	3	3	13	-3	10	x	x	x	x
COc1cccc(CNC(=O)CC2C(=O)NCCN2CCCc2ccccc2)c1 (stereo unspecified)	1	20	19	-29	-15	-20	x	x	x	x
COc1ccc(-c2nc(C(=O)NCC3CCCO3)cc3c2[nH]c2ccccc23)cc1 (stereo unspecified)	6	22	3	-11	67*	-9	25*	43	4	0
CN(C)S(=O)(=O)c1cccc(NC(=O)COc2ccccc2C(=O)NCc2ccccc2)c1	2	x	13	x	63*	x	25*	47	11	11
COc1ccc2[nH]c(=O)c(CN(CC3CCCO3)S(=O)(=O)c3ccccc3F)cc2c1 (stereo unspecified)	0	24	23	-29	63*	-24	26*	43	10	17
SMILES	NTR1 ag	OX1R antag-1	TAAR1 ag	OX1R antag-2	TAAR1 antag	CHO parental Ca	TAAR1 nonsel count	TAAR1 antag conf	Ga16 nonsel ag	TAAR1 ag counter
Cc1c(C(=O)NCc2ccc3c(c2)cc(C)n3C)cccc1[N+](=O)[O-]	0	2	10	-42	67*	-5	30*	51*	7	8
O=C(CSc1ncn[nH]1)Nc1cccc(S(=O)(=O)N2CCCCCC2)c1	0	19	4	-3	-3	-16	x	x	x	x
N#C/C(=C\Nc1ccccc1O)c1nc2ccccc2o1	x	37	9	23	87*	18	48*	73*	10	13
COc1cccc(N)c1	x	x	2	x	5	x	x	x	x	x
COc1ccc(/C(C)=N/NC(=O)c2nnn(-c3nonc3N)c2CN(C)c2ccccc2)cc1	-1	45	3	29	-10	-18	x	x	x	x
O=[N+]([O-])c1ccc(N2CCN(c3ccccc3)CC2)cc1	1	-4	2	-6	-3	7	x	x	x	x
COc1ccc2[nH]c3c(=O)n(/N=C/[C@H]4C(C)C=C(C)CC4C)c(=O)[nH]c3c2c1 (stereo partly specified)	3	24	18	-18	60*	-8	34*	48	9	10
CCNc1c(NCC)c(=O)c1=O	0	8	0	10	-30	-1	x	x	x	x
CCN(c1ccccc1)S(=O)(=O)c1ccc(NC(=S)NC(=O)c2ccc(Br)o2)cc1	2	13	8	-22	64*	0	33*	40	8	0

Bioassay records as filed in PubChem.
